Results taken from ChEMBL document CHEMBL2163260, “Synthesis and biological evaluation of antifungal derivatives of enfumafungin as orally bioavailable inhibitors of β-1,3-glucan synthase” (Bioorg Med Chem Lett, 2012).
In brackets after ≈: the same amount, converted by molar mass.

Columns and labels:
Mus musculus = test: Dose normalised AUC in po dosed mouse; type: ADME, organism-based; details: in vivo
[1] = Oral bioavailability in mouse; type: ADME, organism-based; details: in vivo
[2] = Clearance in po dosed mouse; type: ADME, organism-based; details: in vivo
Candida albicans [3] = test: Antifungal activity against Candida albicans MY1055 infected in DBA/2 mouse assessed as reduction in kidney fungal burden measured per gram of tissue at 6.25 mg/kg, po bid for 2 days post infection measured after 4 days relative to sham-treated control; type: functional
Outline: (§1)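 DBA/2 mice were given 3.0 × 10^4 CFU of C. albicans MY1055 iv into the lateral tail vein in 0.2 mL. Dosing ip or po, bid for 2 days, began 15–30 min after challenge, with a sham-treated control for each route and diluent. At day 4, paired kidneys (4–5 mice/group) were homogenized in saline, serially diluted and plated on SD agar (35 °C, 30–48 h). Mean CFU/g was compared with sham.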

Candida albicans [4] = test: Antifungal activity against Candida albicans MY1055 infected in DBA/2 mouse assessed as reduction in kidney fungal burden measured per gram of tissue at 12.5 mg/kg, po bid for 2 days post infection measured after 4 days relative to sham-treated control; type: functional; outline: as §1
Candida albicans [5] = test: Antifungal activity against Candida albicans MY1055 infected in DBA/2 mouse assessed as reduction in kidney fungal burden measured per gram of tissue at 25 mg/kg, po bid for 2 days post infection measured after 4 days relative to sham-treated control; type: functional; outline: as §1
Candida albicans [6] = test: Antifungal activity against Candida albicans MY1055 infected in DBA/2 mouse assessed as reduction in kidney fungal burden measured per gram of tissue at 12.5 mg/kg, ip bid for 2 days post infection measured after 4 days relative to sham-treated control; type: functional; details: route intraperitoneal; outline: as §1
Candida albicans [7] = test: Antifungal activity against Candida albicans; type: functional
[8] = Inhibition of Candida albicans beta-1,3-glucan synthase assessed as [3H]UDPG incorporation after 60 mins by scintillation counting
Outline: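 C. albicans glucan synthase was incubated for 60 min at 22 °C in 50 mM HEPES pH 7.5 with 0.5 mM 3H-UDPG (6000–8000 dpm/nmol), 10% glycerol, 1.5 mg/mL BSA, 25 mM KF, 1 mM EDTA and GTP-γ-S. Enzyme was set to give 3–6 nmol incorporation. Compounds were added as threefold DMSO dilutions. The reaction was stopped with 20% TCA and chilled, and glucan was collected on GF/C filters, water-washed and scintillation counted.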

Candida albicans [9] = test: Antifungal activity against Candida albicans MY1055 after 24 hrs by NCCLS microdilution method; type: functional; details: MY1055, 24 h
[10] = Inhibition of Candida albicans MY1055 beta-1,3-glucan synthase assessed as [3H]UDPG incorporation after 60 mins

Structure (SMILES): CC(C)[C@@H](C)[C@@]1(C)CC[C@]2(C)[C@H]3CC[C@@H]4[C@@]5(COC[C@@]4(C)[C@@H](OC[C@H]4CCCN4)[C@H](n4ncnc4-c4ccncc4)C5)C3=CC[C@@]2(C)[C@@H]1C(=O)O
- AUC/dose (Mus musculus): 0.03 µM·kg·h/mg
- bioavailability [1]: 1.7%
- clearance [2]: 16.3 mL/min/kg
- deltalog10CFU (Candida albicans [3]): -0.27
- deltalog10CFU (Candida albicans [4]): -1.81
- deltalog10CFU (Candida albicans [5]): -2.09
- deltalog10CFU (Candida albicans [6]): -1.69
- MIC (Candida albicans [7]): 0.5 µg/mL (≈ 0.714 µM)
- IC50 [8]: 0.022 µg/mL (≈ 0.0314 µM)

Structure (SMILES): CC(C)[C@@H](C)[C@@]1(C)CC[C@]2(C)[C@H]3CC[C@@H]4[C@@]5(COC[C@@]4(C)[C@@H](OC[C@@]4(C)CCCN4C)[C@H](n4ncnc4-c4ccncc4)C5)C3=CC[C@@]2(C)[C@@H]1C(=O)O
- deltalog10CFU (Candida albicans [3]): -0.9
- deltalog10CFU (Candida albicans [4]): -1.4
- deltalog10CFU (Candida albicans [5]): -2
- deltalog10CFU (Candida albicans [6]): -1.8
- MIC (Candida albicans [7]): 0.125 µg/mL (≈ 0.172 µM)
- IC50 [8]: 0.0064 µg/mL (≈ 0.00879 µM)

Structure (SMILES): CC(C)[C@@H](C)[C@@]1(C)CC[C@]2(C)[C@H]3CC[C@@H]4[C@@]5(COC[C@@]4(C)[C@@H](OC[C@@]4(C)CCCN4)[C@H](n4ncnc4-c4ccncc4)C5)C3=CC[C@@]2(C)[C@@H]1C(=O)O
- AUC/dose (Mus musculus): 0.06 µM·kg·h/mg
- bioavailability [1]: 4.7%
- clearance [2]: 19.2 mL/min/kg
- deltalog10CFU (Candida albicans [5]): -2.16
- deltalog10CFU (Candida albicans [6]): -2.83
- MIC (Candida albicans [7]): 0.125 µg/mL (≈ 0.175 µM)
- IC50 [8]: 0.004 µg/mL (≈ 0.0056 µM)

Structure (SMILES): CC(C)[C@@H](C)[C@@]1(C)CC[C@]2(C)[C@H]3CC[C@@H]4[C@@]5(COC[C@@]4(C)[C@@H](OC[C@H]4CCCN4C)[C@H](n4ncnc4-c4ccncc4)C5)C3=CC[C@@]2(C)[C@@H]1C(=O)O
- AUC/dose (Mus musculus): 0.06 µM·kg·h/mg
- bioavailability [1]: 23%
- clearance [2]: 13.1 mL/min/kg
- deltalog10CFU (Candida albicans [3]): -1.22
- deltalog10CFU (Candida albicans [4]): -0.9
- deltalog10CFU (Candida albicans [5]): -1.14
- deltalog10CFU (Candida albicans [6]): -1.84
- MIC (Candida albicans [7]): 0.5 µg/mL (≈ 0.7 µM)
- IC50 [8]: 0.019 µg/mL (≈ 0.0266 µM)

Structure (SMILES): CC(=O)O[C@@H]1C[C@]23C4=CC[C@@]5(C)[C@H](C(=O)O)[C@@](C)([C@H](C)C(C)C)CC[C@]5(C)[C@H]4CC[C@H]2[C@@](C)(COC3O)[C@H]1O[C@@H]1O[C@H](CO)[C@@H](O)[C@H](O)[C@H]1O (stereo not given in full) [ENFUMAFUNGIN]
- MIC (Candida albicans [9]): 0.2 µg/mL (≈ 0.282 µM)
- IC50 [10]: 0.05 µg/mL (≈ 0.0705 µM)

Structure (SMILES): CN[C@@](C)(CO[C@H]1[C@H](n2ncnc2-c2ccncc2)C[C@@]23COC[C@]1(C)[C@@H]2CC[C@H]1C3=CC[C@@]2(C)[C@H](C(=O)O)[C@@](C)([C@H](C)C(C)C)CC[C@]12C)C(C)(C)C
- AUC/dose (Mus musculus): 0.62 µM·kg·h/mg
- bioavailability [1]: 42%
- clearance [2]: 16 mL/min/kg
- deltalog10CFU (Candida albicans [3]): -2.72
- deltalog10CFU (Candida albicans [4]): -3.88
- deltalog10CFU (Candida albicans [5]): -4.25
- deltalog10CFU (Candida albicans [6]): -4.37
- MIC (Candida albicans [7]): 0.03 µg/mL (≈ 0.0403 µM)
- IC50 [8]: 0.002 µg/mL (≈ 0.00269 µM)

Structure (SMILES): CC(C)[C@@H](C)[C@@]1(C)CC[C@]2(C)[C@H]3CC[C@@H]4[C@@]5(COC[C@@]4(C)[C@@H](OC[C@@H]4CCCN4C)[C@H](n4ncnc4-c4ccncc4)C5)C3=CC[C@@]2(C)[C@@H]1C(=O)O
- MIC (Candida albicans [7]): 1 µg/mL (≈ 1.4 µM)
- IC50 [8]: 0.061 µg/mL (≈ 0.0854 µM)

Structure (SMILES): CC(C)[C@@H](C)[C@@]1(C)CC[C@]2(C)[C@H]3CC[C@@H]4[C@@]5(COC[C@@]4(C)[C@@H](OC[C@@H]4CCCN4)[C@H](n4ncnc4-c4ccncc4)C5)C3=CC[C@@]2(C)[C@@H]1C(=O)O
- deltalog10CFU (Candida albicans [3]): -0.4
- deltalog10CFU (Candida albicans [4]): -0.26
- deltalog10CFU (Candida albicans [5]): -1.32
- deltalog10CFU (Candida albicans [6]): -2.18
- MIC (Candida albicans [7]): 1 µg/mL (≈ 1.43 µM)
- IC50 [8]: 0.018 µg/mL (≈ 0.0257 µM)
